PHOSPHO1 inh – PHOSPHO1 (human) inhibition. 1.1% of 290,000 active. recombinant PHOSPHO1, absorbance phosphatase assay. inhibition, % at 13.3 µM; in the data active means inhibition above about 60%
ASAP1 inh – ASAP1 ArfGAP inhibition | Q9ULH1 | ASAP1-stimulated ARF1 GTP hydrolysis, GDP FP detection | inhibition, % at 16.5 µM | 0.19% of 360,000 active; in the data active means inhibition above about 25%;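 further: 0% = vehicle with enzyme and substrate and 100% = no enzyme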
Target sequence (Q9ULH1 325-724 limits assumed): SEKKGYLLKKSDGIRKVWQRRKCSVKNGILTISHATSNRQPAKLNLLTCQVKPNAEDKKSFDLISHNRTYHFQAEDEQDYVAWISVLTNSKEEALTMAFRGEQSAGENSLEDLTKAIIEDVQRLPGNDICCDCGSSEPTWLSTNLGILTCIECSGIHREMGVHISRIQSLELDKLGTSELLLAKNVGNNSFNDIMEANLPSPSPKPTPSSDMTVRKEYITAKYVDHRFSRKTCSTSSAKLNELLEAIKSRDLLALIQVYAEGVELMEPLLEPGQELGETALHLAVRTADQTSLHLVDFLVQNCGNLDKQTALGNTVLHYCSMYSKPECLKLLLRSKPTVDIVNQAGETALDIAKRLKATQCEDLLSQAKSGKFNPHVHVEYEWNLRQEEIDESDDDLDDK
ARFGAP1 inhibitor – inhibitors of rat ARFGAP1; Q62848; Arfgap1-stimulated ARF1 GTP hydrolysis, GDP FP detection; inhibition, % at 16.5 µM; 0.26% of 360,000 active;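 active means inhibition above a per-plate limit, mean inhibition of low control wells plus 3 SD, cut at about 25% in these data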;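 further: 0% = DMSO wells with enzyme and 100% = wells lacking Arfgap1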
Target sequence (Q62848 1-136 limits assumed): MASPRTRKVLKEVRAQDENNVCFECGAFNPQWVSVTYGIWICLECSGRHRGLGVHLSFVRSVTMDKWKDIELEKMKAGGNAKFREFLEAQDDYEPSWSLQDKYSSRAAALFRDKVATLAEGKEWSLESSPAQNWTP
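Material: rat Arfgap1 GAP domain (His6, aa 1-136), purified enzyme. Also added: human ARF1(Δ1-17)-GTP substrate. Compound dosing: 16.5 µM single point, 1.26% DMSO. Timing: enzyme reaction 120 min at 25 °C after 20 min preincubation. Signal: GDP detection by fluorescence polarization. Read-out basis: percent inhibition of GAP-stimulated GDP formation, scaled between DMSO and no-Arfgap1 medians.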
VIM-2 inhibitor – inhibitors of Pseudomonas aeruginosa VIM-2 metallo-beta-lactamase; inhibition, % at 5.6 µM; purified VIM-2, nitrocefin hydrolysis, epi-absorbance fluorescence; 0.89% of 290,000 active;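 active means inhibition above the mean of all tested compounds plus 3 SD, cutoff set per screening run, cut at about 7.5% in these data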;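 further: red hydrolysis product quenches plate fluorescence so inhibitors raise well fluorescence; 0% = enzyme with DMSO and 100% = DMSO without enzyme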
Calb FLC – C. albicans growth modulation with fluconazole; growth inhibition, % (no concentration beside the values); C. albicans CaCi-2 (fluconazole-resistant clinical isolate) + fluconazole, Alamar Blue growth, 48 h; 0.57% of 300,000 active;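 active means growth inhibition above about 58% in most replicates, limit read from the data, passing the limit was not always enough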;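 further: all wells also contain fluconazole at 8 µg/ml as a sub-toxic cotreatment; 0% = median of DMSO wells and 100% = median of geldanamycin control wells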
IMP-1 inh – inhibitors of Pseudomonas aeruginosa IMP-1 metallo-beta-lactamase; 0.45% of 290,000 active; inhibition, % at 5.6 µM; purified IMP-1, nitrocefin hydrolysis, epi-absorbance fluorescence;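 active means inhibition above the mean plus 3 SD of all compounds in the same screening run, cut at about 4.5% in these data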;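 further: 0% = IMP-1 with DMSO and 100% = DMSO wells lacking enzyme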
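System: Purified IMP-1 | Read-out basis: Percent enzyme inhibition | Controls: IMP-1 with DMSO as 0%, enzyme-free DMSO as 100% | Replicates: One well per compound | Doses: 5.6 µM nominal single concentration | Detection: Epi-absorbance fluorescence, 480 nm excitation, 530 nm emission | Incubation: 25 °C, 15 min preincubation, 25 min reaction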
ASAP1 GAP conf – confirmation of human ASAP1 inhibitors. shares compounds with ASAP1 inh. 37% of 620 active. ASAP1-stimulated Arf1 GTPase, GDP fluorescence polarization. inhibition, % at 16.5 µM;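 active means mean inhibition over triplicates exceeds the hit threshold derived for the earlier primary screening run, cut at about 25% in these data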
An asterisk follows results filed as active; / = no result given. Most compounds without a hit are left out; they make up all but 2.6% or so of the library.

SMILES	PHOSPHO1 inh	ASAP1 inh	ARFGAP1 inhibitor	VIM-2 inhibitor	Calb FLC	IMP-1 inh	ASAP1 GAP conf
CNc1ccc(Br)cc(C(=O)/C=C/c2ccc(OC)cc2OC)c1=O	-9.8	4.0	-1.4	-1.9	37.6	0.1	/
CC[n+]1c(/C=C/C=C/N(C(C)=O)c2ccccc2)sc2ccccc21	54.0	45.0*	23.4	4.2	89.3*	-2.6	43.9*
CCN(CC)c1ncnc2c1ncn2[C@H]1CN(Cc2cc(OC)c(OC)c(OC)c2)C[C@@H](CO)O1	/	-11.1	9.7	/	/	/	/
COc1ccc(C(=O)Nc2ccc3c(c2)C(=O)c2ccccc2C3=O)cc1OC	-2.0	27.1*	4.9	-2.8	5.1	-3.4	40.0*
CC(Sc1nc2ccc(C(=O)c3ccccc3)cc2[nH]1)C(=O)O (configuration not stated)	-0.8	9.9	2.0	-3.5	-4.4	-2.5	/
CC1=CC2=NC(=O)/C(=C\c3ccc(-c4ccc(Cl)cc4)o3)C(=N)N2O1	-7.9	29.8*	3.5	-3.0	/	0.8	87.4*
O=C(CSc1nc2ccc(Nc3nc(N4CCOCC4)nc(N4CCOCC4)n3)cc2s1)N1CCOCC1	-14.7	25.4*	12.0	-2.4	8.6	-1.0	45.5*
CSc1nnc(-c2ccccc2N=Cc2c(C)[nH]n(-c3ccc4ccccc4c3)c2=O)c(=O)[nH]1	-38.0	-1.4	1.0	-2.6	14.2	-2.4	/
CCOc1ccc(CCNC(=O)C2CC=CCC2C(=O)OC(C)C)cc1OCC (configuration not stated)	32.6	2.6	4.0	-0.8	9.8	-3.0	/
S=c1[nH]nc(COc2ccc3c(c2)OCO3)n1-c1ccccc1	46.5	3.5	4.8	-2.7	15.1	-3.3	/
CC(C)CNC(=O)C1(C)CCCN1C(=O)Cc1cccc2ccccc12 (configuration not stated)	/	-2.2	15.1	/	/	/	/
COc1ccc(C(=O)N2CCCC(c3cc(C(=O)Nc4ccccc4)no3)C2)cc1 (configuration not stated)	/	18.9	2.4	/	/	/	/
Cc1c(C(=O)Oc2ccc(-c3cnc4ccccc4n3)cc2)cccc1[N+](=O)[O-]	49.9	25.1*	-2.3	-2.5	4.9	-2.7	12.9
O=C1Cc2ccccc2C(=O)N1CCc1ccccc1	21.7	33.4*	12.6	-4.3	-2.4	-2.9	14.8
COc1cc2oc3ccc(C#Cc4ccccn4)cc3c(=O)c2cc1OC	/	31.0*	-6.5	/	57.4	/	40.1*
Cn1c(=O)c2c(nc(SCC(=O)N3CCCCCC3)n2C)n(C)c1=O	0.5	2.7	0.7	0.5	5.6	-2.9	/
O=C(O)CN1CCN(Cc2ccccc2)C1=O	1.7	5.6	4.9	0.9	-8.7	-4.3	/
Cc1ccc(NC(=O)CN2C(=O)S/C(=C\c3cc(Cl)c(OCC(=O)O)c(Cl)c3)C2=O)cc1	-31.7	64.8*	37.2*	-1.3	2.8	-1.1	75.0*
CCOC(=O)c1[nH]c(C)c(C(=O)Nc2ccc(C)c(C)c2)c1C	2.1	26.4*	-9.6	-1.5	-1.3	-3.0	2.0
CCCCCCCCN1C(=O)[C@H](CC(=O)N2CCCC2)C[C@@]2(C(=O)OC)CC(C)(C)CC=C12	/	-3.5	-5.5	/	/	/	/
CSc1c(N(C)C)c(=O)c1=S	/	3.0	13.1	/	/	/	/
O=[N+]([O-])c1cccc(-c2cc(-c3cc(Br)ccc3O)[nH]n2)c1	23.0	24.9*	20.7	-4.7	84.4*	-1.9	16.7
Cc1ccc2nc(SCC(=O)Nc3ccc(F)cc3F)[nH]c2c1	-2.1	27.4*	6.0	-0.3	4.0	-1.7	5.0
COc1ccc(/C=N/NC(=O)c2nc(-c3ccccc3)cc(-c3ccccc3)n2)cc1O	-6.6	25.9*	10.6	-4.3	-3.4	-4.9	32.4*
C=CCNC(=O)CSc1ncc2c(n1)-c1c(csc1SC)CC2	15.9	5.8	7.8	0.5	-0.2	-0.5	/
COC(=O)[C@]12C[C@H](CC(=O)NCCC(C)C)C(=O)N(Cc3ccccc3)C1=C[C@H](C1CCCC1)O[C@@H]2C	/	3.5	-4.7	/	/	/	/
COC1(NC(=O)c2ccccc2)C(C)=CC(=O)C=C1C	9.4	-19.4	8.1	0.4	-3.2	-1.7	/
CCCc1cc(=O)[nH]c(SCC(=O)Nc2c(C)cccc2C)n1	-1.7	/	/	-1.7	1.0	-2.3	/
Cc1ccc(S(=O)(=O)N(C)C[C@@H]2Oc3ncc(C#CCC(C)C)cc3C(=O)N([C@H](C)CO)C[C@H]2C)cc1	/	5.2	-4.7	/	/	/	/

Compound activity as filed in PubChem BioAssay.
